Results as given in ChEMBL document CHEMBL1129618, “(+/-)-3-[4'-(N,N-dimethylamino)cinnamyl]benzazepine analogs: novel dopamine D1 receptor antagonists” (J Med Chem, 1996).

Tests used:
[1] = biological target: T1, D(1A) dopamine receptor (Rattus norvegicus, UniProt P18901); assay: Dopamine receptor D1 antagonistic activity as ability to block dopamine-stimulated adenylate cyclase in rat caudate; assay type: functional
[2] = biological target: D(2) dopamine receptor (Rattus norvegicus, UniProt P61169); assay: Affinity for Dopamine receptor D2 binding measured by sulpiride […] to rat striatal membrane; parameters: species or system Striatum
Sequence of D(2) dopamine receptor (P61169 whole entry): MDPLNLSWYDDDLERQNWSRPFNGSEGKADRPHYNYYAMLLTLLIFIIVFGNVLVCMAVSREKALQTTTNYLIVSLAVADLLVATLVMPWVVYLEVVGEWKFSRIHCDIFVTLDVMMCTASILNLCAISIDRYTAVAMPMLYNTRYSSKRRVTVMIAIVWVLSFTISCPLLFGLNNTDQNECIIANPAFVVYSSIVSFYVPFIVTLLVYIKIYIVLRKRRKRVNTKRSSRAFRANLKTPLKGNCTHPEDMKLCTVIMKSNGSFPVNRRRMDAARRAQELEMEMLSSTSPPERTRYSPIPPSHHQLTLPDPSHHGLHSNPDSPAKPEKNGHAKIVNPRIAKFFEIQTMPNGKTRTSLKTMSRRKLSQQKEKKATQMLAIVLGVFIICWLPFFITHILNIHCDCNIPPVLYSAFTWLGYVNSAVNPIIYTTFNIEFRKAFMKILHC
In short: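 Competition binding against [³H]sulpiride at D2 sites in rat striatal (caudate putamen) membranes. Ki values are means ± SEM of at least three determinations, each run in triplicate.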

[3] = biological target: T1, D(1A) dopamine receptor; assay: Affinity for Dopamine receptor D1 binding measured by competition against [3H]-SCH- 23390 to rat striatal membrane; parameters: species or system Striatum
In short: (§1)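 Competition binding against [³H]SCH 23390 at D1 sites in rat striatal (caudate putamen) membranes. Ki values are means ± SEM of at least three determinations, each run in triplicate.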

[4] = biological target: T1, D(1A) dopamine receptor; assay: Affinity for dopamine receptor D1 binding measured by competition against [3H]-SCH- 23390 to rat striatal membrane; parameters: species or system Striatum; in short: as §1

T1 sequence (P18901 whole entry): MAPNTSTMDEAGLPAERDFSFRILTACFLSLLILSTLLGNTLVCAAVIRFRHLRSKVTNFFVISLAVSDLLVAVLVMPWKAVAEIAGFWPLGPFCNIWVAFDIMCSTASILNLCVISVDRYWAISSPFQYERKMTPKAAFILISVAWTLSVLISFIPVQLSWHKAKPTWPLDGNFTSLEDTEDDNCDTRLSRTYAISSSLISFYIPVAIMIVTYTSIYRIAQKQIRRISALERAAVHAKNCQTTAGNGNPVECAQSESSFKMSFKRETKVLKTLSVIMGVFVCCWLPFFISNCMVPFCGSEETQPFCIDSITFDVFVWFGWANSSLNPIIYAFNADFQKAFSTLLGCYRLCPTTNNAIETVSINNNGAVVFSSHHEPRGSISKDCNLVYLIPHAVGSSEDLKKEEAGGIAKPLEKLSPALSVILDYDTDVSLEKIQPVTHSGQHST

In the case of `CN(C)CCCCCCN1CCc2cc(Cl)c(O)cc2C(c2ccccc2)C1` (stereo unspecified), the Ki [1] is reported as 21 nM and the Ki ([2]; read-out: Ki) is reported as 4130 nM.
With `COc1cc2c(cc1Br)CCN(C/C=C/c1ccc(N(C)C)cc1)CC2c1ccccc1` (stereo unspecified) the Ki ([2]; read-out: Ki) was 2000 nM.
Compound `CN(C)c1ccc(/C=C/CN2CCc3cc(Cl)c(O)cc3C(c3ccccc3)C2)cc1` (stereo unspecified) has a Ki [1] of 18.4 nM and a Ki ([2]; read-out: Ki) of 345 nM.
`CN(C)CCCCN1CCc2cc(Cl)c(O)cc2C(c2ccccc2)C1` (stereo unspecified) gave a Ki ([2]; read-out: Ki) of 3450 nM.
`CN(C)c1ccc(CCN2CCc3cc(Cl)c(O)cc3C(c3ccccc3)C2)cc1` (stereo unspecified) gave a Ki [3] of 88.4 nM.
Compound `CN(C)c1ccc(/C=C/CN2CCc3cc(Br)c(O)cc3C(c3ccccc3)C2)cc1` (stereo unspecified) has a Ki [4] of 120 nM and a Ki ([2]; read-out: Ki) of 858 nM.
For `Oc1cc2c(cc1Br)CCN(C/C=C/c1ccccc1)CC2c1ccccc1` (stereo unspecified), the Ki [4] was 209 nM and the Ki [2] was “Insoluble”.
